For orientation: inhibition means the change of the read-out against control, counted positive when it falls. A high value points to a response far below the control. By pKi is commonly meant the negative decadic logarithm of the Ki, by convention in mol/L. A low value points to a high Ki.

pKi: −log10 of the molar value. A value given as a limit tells only on which side of the number the result lay.

For the first experiment, the system named is Oryza sativa. Nature of the experiment: Inhibition of rice KARI at 200 ppm. In short, it runs like this: (§1)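 Activity followed as the decrease in A340 at 30 °C. Reaction mix: 0.2 mM NADPH, 1 mM MgCl2, substrate (2-acetolactate or hydroxypyruvate) and inhibitor as required, in 0.1 M Tris–HCl, pH 8.0. Reaction started by adding enzyme. In inhibitor preincubation runs, substrate was added last instead.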
`Cc1ccc(NC(=O)C2(C#N)CC2)cc1` displayed an inhibition of 61.2%. With `N#CC1(C(=O)Nc2ccccc2)CC1`, the inhibition came out at 77.2%.

`N#CC1(C(=O)Nc2ccc(Cl)cc2)CC1`: the inhibition turned out to be 93.9%. Same read-out and setting: with `N#CC1(C(=O)NCCO)CC1` the figure was 98.9%; with `N#CC1(C(=O)Nc2cccc(Cl)c2)CC1`, 0%. Still for that read-out and setting: next, `N#CC1(C(=O)Nc2cc(Cl)c(Cl)cc2Cl)CC1`: 0%.

For `N#CC1(C(=O)O)CC1`, the inhibition was 100%. Same read-out and setting: next, `N#CC1(C(=O)Nc2cccc(Br)c2)CC1`: 17.2%; `CCOC(=O)C1(C#N)CC1`: 0%; `COc1ccc(NC(=O)C2(C#N)CC2)cc1`: 3.95%. For the compound `N#CC1(C(=O)Nc2ccc(Cl)cc2Cl)CC1`, the inhibition worked out at 97%. The compound `N#CC1(C(=O)Nc2ccc(C(F)(F)F)cc2)CC1` returned an inhibition of 0%. The compound `N#CC1(C(=O)Nc2cccc(C(F)(F)F)c2)CC1` had an inhibition of 0%. `N#CC1(C(=O)Nc2ccc(Br)cc2)CC1` gave an inhibition of 32.2%. Same read-out and setting: next, `N#CC1(C(=O)Nc2ccccc2C(F)(F)F)CC1`: 0%; `Cc1ccccc1NC(=O)C1(C#N)CC1`: 100%.

Molecular target in the next experiment: not listed separately
In words: Inhibition of rice KARI. Also noted: species or system Oryza sativa. In short, it runs like this:
as §1
`Cc1ccc(NC(=O)C2(C#N)CC2)cc1` had a negative logarithm of the Ki (pKi) of less than 3.52. `N#CC1(C(=O)O)CC1`: the pKi is 4.02.

For the origin of these results see ChEMBL document CHEMBL1139996, “Synthesis, bioactivity, theoretical and molecular docking study of 1-cyano-N-substituted-cyclopropanecarboxamide as ketol-acid reductoisomerase inhibitor” (Bioorg Med Chem Lett, 2007).
